Test results from ChEMBL document CHEMBL4308883, “Development of hydroxamate-based histone deacetylase inhibitors containing 1,2,4-oxadiazole moiety core with antitumor activities” (Bioorg Med Chem Lett, 2019).

Experiments:
[1] = tested on: HepG2; test: Induction of apoptosis in human HepG2 cells assessed as late apoptotic cells at 5 uM after 48 hrs by annexin V-FITC/propidium iodide staining based assay (reference value: 1.8 %); assay type: functional
[2] = target: T1, Histone deacetylase 1 (Homo sapiens, UniProt Q13547); test: Inhibition of HDAC1 in human HepG2 cells assessed as increase in acetylated histone H4 levels by Western blot analysis; assay type: cell-based
Summary of the method: (§1)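 HepG2 cells were treated at three concentrations (1.25, 2.5 and 5.0), with SAHA as the reference. Acetylated histone H3 and H4 were detected by immunoblotting. Ac-H3 and Ac-H4 band intensities were quantified by densitometric scanning and normalised to β-actin, n = 3.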

[3] = tested on: HepG2; test: Induction of apoptosis in human HepG2 cells assessed as late apoptotic cells at 1.25 uM after 48 hrs by annexin V-FITC/propidium iodide staining based assay (reference value: 1.8 %); assay type: functional
[4] = target: T1, Histone deacetylase 1; test: Inhibition of HDAC1 (unknown origin) using Boc-Lys (Ac)-AMC as substrate measured after 60 mins by […]
[5] = tested on: HepG2; test: Induction of apoptosis in human HepG2 cells assessed as early apoptotic cells at 1.25 uM after 48 hrs by annexin V-FITC/propidium iodide staining based assay (reference value: 3.2 %); assay type: functional
[6] = tested on: HepG2; test: Induction of apoptosis in human HepG2 cells assessed as early apoptotic cells at 2.5 uM after 48 hrs by annexin V-FITC/propidium iodide staining based assay (reference value: 3.2 %); assay type: functional
[7] = tested on: HCCLM3; test: Antiproliferative activity against human HCCLM3 cells after 48 hrs by MTT assay; assay type: functional, cell-based; details: HCCLM3, 48 h
[8] = tested on: HepG2; test: Induction of apoptosis in human HepG2 cells assessed as early apoptotic cells at 5 uM after 48 hrs by annexin V-FITC/propidium iodide staining based assay (reference value: 3.2 %); assay type: functional
[9] = tested on: HepG2; test: Induction of apoptosis in human HepG2 cells after 48 hrs by annexin V-FITC/propidium iodide staining based assay; assay type: functional, cell-based
[10] = tested on: HepG2; test: Induction of apoptosis in human HepG2 cells assessed as late apoptotic cells at 2.5 uM after 48 hrs by annexin V-FITC/propidium iodide staining based assay (reference value: 1.8 %); assay type: functional
[11] = target: T1, Histone deacetylase 1; test: Inhibition of HDAC1 in human HepG2 cells assessed as increase in acetylated histone H3 levels by Western blot analysis; assay type: cell-based; summary of the method: as §1
[12] = tested on: HepG2; test: Potency index, ratio of SAHA IC50 to test compound IC50 for antiproliferative activity against human HepG2 cells; assay type: functional
[13] = tested on: HepG2; test: Antiproliferative activity against human HepG2 cells after 48 hrs by MTT assay; assay type: functional, cell-based; details: HepG2, 48 h
[14] = target: T1, Histone deacetylase 1; test: Potency index, ratio of SAHA IC50 to test compound IC50 for HDAC1 (unknown origin)

T1 sequence (Q13547 whole entry): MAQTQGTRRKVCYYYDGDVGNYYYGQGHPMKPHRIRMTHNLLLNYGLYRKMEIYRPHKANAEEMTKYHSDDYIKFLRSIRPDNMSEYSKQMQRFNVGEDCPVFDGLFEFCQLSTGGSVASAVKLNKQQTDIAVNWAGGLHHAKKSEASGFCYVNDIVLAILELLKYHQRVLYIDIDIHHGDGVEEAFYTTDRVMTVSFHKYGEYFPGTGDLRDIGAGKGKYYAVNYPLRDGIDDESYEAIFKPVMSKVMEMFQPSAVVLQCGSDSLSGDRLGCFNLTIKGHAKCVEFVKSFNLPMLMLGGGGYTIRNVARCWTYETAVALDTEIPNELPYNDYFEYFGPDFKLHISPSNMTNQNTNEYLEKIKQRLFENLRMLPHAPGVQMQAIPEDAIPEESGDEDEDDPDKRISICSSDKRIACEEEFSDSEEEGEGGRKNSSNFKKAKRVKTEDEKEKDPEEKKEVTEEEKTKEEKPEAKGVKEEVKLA

| inhibition [2] | IC50 [4] | IC50 [7] | inhibition [11] | IC50 [13] | Ratio IC50 [14] | Compound | Activity [1] | Activity [3] | Activity [5] | Activity [6] | Activity [8] | Activity [9] | Activity [10] | Ratio IC50 [12] |
| --- | --- | --- | --- | --- | --- | --- | --- | --- | --- | --- | --- | --- | --- | --- |
| Dose-dependent effect | 10.5 nM | 6560 nM | Dose-dependent effect | 1030 nM | – | COc1ccc(N(Cc2noc(-c3cccc(F)c3)n2)C(=O)CCCCCC(=O)NO)cc1 | 10% | 11.1% | 44.6% | 44% | 50.8% | Dose-dependent effect | 14% | 2 - 4 |
| – | – | – | – | – | – | O=C(CCCCCCC(=O)Nc1ccccc1)NO [VORINOSTAT] | 10.7% | 9.3% | 29.7% | 33.5% | 40.4% | – | 10.7% | – |
| – | 12.1 nM | 6830 nM | – | 1680 nM | – | COc1ccc(N(Cc2noc(-c3cccc(C)c3)n2)C(=O)CCCCCC(=O)NO)cc1 | – | – | – | – | – | – | – | 2 - 4 |
| Dose-dependent effect | 8.2 nM | 5190 nM | Dose-dependent effect | 1070 nM | 2 | COc1ccc(N(Cc2noc(-c3ccccc3)n2)C(=O)CCCCCC(=O)NO)cc1 | 11.5% | 10.1% | 40.7% | 42.7% | 50.2% | Dose-dependent effect | 11.3% | 2 - 4 |
